Compound activity deposited in PubChem by several laboratories.
Efflux pump inh = blocks antifungal efflux pumps in multiplex yeast assay. 330,000 tested, 0.44% active. AID 485275. inhibition, % at 10 µM. S. cerevisiae Candida pump triplex, Nile Red efflux;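 active means plate passing quality check with inhibition over a set limit, or well fluorescence over plate mean plus 4 SD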;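 further: Nile Red retained in pooled yeast measured as flow cytometry median fluorescence; higher means more Nile Red kept so more efflux inhibition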
AI-2 QS modul = modulators of Vibrio harveyi AI-2 quorum sensing system. AID 2094. 300,000 tested, 0.4% active. Vibrio harveyi JMH597 AI-2 luminescence/OD600 ratio, 9 h; stronger effect = lower value; strain lacks LuxN and CqsS sensors; 0 = neutral-control median. activity change, % at 7.5 µM; in the data active means activity change below about -75%, passing the limit was not always enough; inconclusive means no clear call, values can overlap the other calls;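 further: luminescence divided by OD600 gain over 9 h not by final OD600 alone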
HDAC3 inhib = inhibitors of human histone deacetylase 3 | O15379 | recombinant HDAC3, fluorogenic peptide/trypsin coupled, fluorescence | inhibition, % at 8.3 µM | 320,000 tested, 0.15% active; in the data active means inhibition above about 26%, passing the limit was not always enough; inconclusive means no clear call, values can overlap the other calls
Target sequence (O15379 whole entry, looked up): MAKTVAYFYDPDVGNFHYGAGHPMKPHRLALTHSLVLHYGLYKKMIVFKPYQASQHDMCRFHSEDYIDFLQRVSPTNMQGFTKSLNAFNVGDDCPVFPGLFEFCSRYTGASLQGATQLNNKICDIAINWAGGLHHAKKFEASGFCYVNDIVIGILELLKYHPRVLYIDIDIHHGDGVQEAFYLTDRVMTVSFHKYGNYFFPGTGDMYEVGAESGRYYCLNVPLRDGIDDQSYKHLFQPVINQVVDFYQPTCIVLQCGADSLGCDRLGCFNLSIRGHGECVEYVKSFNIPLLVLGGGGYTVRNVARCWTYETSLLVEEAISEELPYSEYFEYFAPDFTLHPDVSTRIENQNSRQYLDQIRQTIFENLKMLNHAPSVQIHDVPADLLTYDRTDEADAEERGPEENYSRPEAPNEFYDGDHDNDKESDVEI
PolyA inh = blocks polyadenylation in yeast reporter cells; S. cerevisiae SKY197-pL101 polyadenylation reporter, beta-gal luminescence; efflux-impaired pdr1/pdr3 knockout yeast; score 100 = 6 SD above DMSO; activity score, % at 12 µM; 300,000 tested, 0.02% active; AID 1875;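 active means lowest replicate activity score at least 50, where 100 means six control SD above control mean; inconclusive means lowest score under 50 but half or more replicates reach 50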;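 further: yeast exposed to compound for 9 h at 30 °C; higher score means more reporter readthrough which indicates perturbed polyadenylation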
T cruzi inh = blocks replication of Trypanosoma cruzi; T. cruzi beta-gal in NIH3T3, luminescence, 90 h; inhibition, % (no concentration beside the values); 300,000 tested, 1.4% active;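 active means mean inhibition across valid replicates above about 55%, limit read from the data; inconclusive means mean below that limit but half or more replicates reach it; inactive means mean below it, under half of replicates reach it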;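 further: signal also drops with host cell toxicity which is not excluded here; higher percent means less beta-gal luminescence so fewer parasites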
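System: NIH/3T3 fibroblasts plus reporter T. cruzi. Medium: DMEM plus 2% FBS. Probe or stimulus: 5000 reporter trypomastigotes per well. Compound: single 50 nL compound addition per well in DMSO. Incubation: co-culture of at least 90 h after 3 h attachment. Detection: GalScreen β-gal luminescence, detergent lysis, 60 min. Evaluation: parasite load inhibition, %.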
Numbers stand for hits. The list is not random: actives were taken first. Their share in the collection is about 2.2%.

CCCCc1ccc(/C=C2\C(=O)c3ccccc3C(O)=C2C(=O)OCC)cc1 was read as Efflux pump inh 1.1, AI-2 QS modul inactive, HDAC3 inhib inactive, PolyA inh inactive and T cruzi inh inactive.
For COc1ccc(N(CC(=O)NC2CCCC2)C(=O)c2ccc(C)s2)cc1OC the results were Efflux pump inh inactive, AI-2 QS modul inactive, HDAC3 inhib inactive, PolyA inh inactive and T cruzi inh inactive.
CCn1c(-c2ccccc2)c(C(=O)CCl)c2ccccc21 was read as Efflux pump inh inactive, AI-2 QS modul inactive, HDAC3 inhib inactive, PolyA inh inactive and T cruzi inh 61.
CC(CCN(C)C)OC(=O)c1ccc(C(C)c2ccccc2)o1 (stereo not drawn) was read as Efflux pump inh inactive, AI-2 QS modul inactive, HDAC3 inhib inactive, PolyA inh inactive and T cruzi inh 72.
O=C(NN=Cc1c(O)ccc2ccccc12)c1ccc2c(c1)OCO2 was read as Efflux pump inh inactive and HDAC3 inhib inactive.
`O=C(CCc1nc2ccccc2c(=O)[nH]1)N1CCN(C/C=C/c2ccccc2)CC1` gave Efflux pump inh inactive, AI-2 QS modul inactive, HDAC3 inhib inactive, PolyA inh inactive and T cruzi inh 82.
For c1ccc(-c2nnc(CSc3ccc4c(c3)OCCO4)o2)cc1 the results were Efflux pump inh inactive, AI-2 QS modul inactive, HDAC3 inhib inactive, PolyA inh inactive and T cruzi inh inactive.
Nn1c(SCc2ccc(Br)cc2)nnc1-c1ccccn1 was read as Efflux pump inh inactive, AI-2 QS modul inactive, HDAC3 inhib inactive, PolyA inh inactive and T cruzi inh inactive.
Screening Cc1cccc(C(=O)O/N=C/c2c(N3CCOCC3)n(C)c3ccccc23)c1 returned Efflux pump inh inactive, AI-2 QS modul inactive, HDAC3 inhib inactive, PolyA inh inactive and T cruzi inh 73.
For CC1(C2CC2)NC(=O)N(CC(=O)N2CCN(c3ccccc3)CC2)C1=O (stereo not drawn) the results were Efflux pump inh inactive and HDAC3 inhib inactive.
For Cc1ccc(C2=NNC(=O)C(c3ccc(Cl)cc3)C2)cc1 (stereo not drawn) the results were Efflux pump inh inactive, AI-2 QS modul -83.9, HDAC3 inhib inactive, PolyA inh inactive and T cruzi inh inactive.
For COc1cc(OC)c(C2C(C(=O)Nc3ccccc3)=C(C)Nc3ncnn32)cc1OC (stereo not drawn) the results were Efflux pump inh inactive, AI-2 QS modul inactive, HDAC3 inhib inconclusive, PolyA inh inactive and T cruzi inh inactive.
`CCCc1cc(=O)[nH]c(SCC(=O)CSc2nc(CCC)cc(=O)[nH]2)n1` gave Efflux pump inh inactive, AI-2 QS modul inactive, HDAC3 inhib 45, PolyA inh inactive and T cruzi inh inactive.
O=C(Nc1ccc(Nc2ccccc2)cc1)c1ccco1 was read as Efflux pump inh inactive, AI-2 QS modul -96.4, HDAC3 inhib inactive, PolyA inh inactive and T cruzi inh inactive.
Screening CCN(Cc1ccccc1)S(=O)(=O)c1ccc(C(=O)N(CCCN(C)C)c2nc3c(C)c(C)ccc3s2)cc1 returned Efflux pump inh inactive, AI-2 QS modul inactive, HDAC3 inhib inactive, PolyA inh inactive and T cruzi inh 60.
Screening CCS(=O)(=O)NCc1ccc2[nH]c3c(c2c1)CCCC3 returned Efflux pump inh 1.3, AI-2 QS modul inactive, HDAC3 inhib inactive, PolyA inh inactive and T cruzi inh inactive.
`C/C(=N/Nc1ccnc2cc(Cl)ccc12)c1ccc(O)cc1` gave Efflux pump inh inactive, AI-2 QS modul inactive, HDAC3 inhib inactive, PolyA inh inactive and T cruzi inh inactive.
C[C@H](NC(=O)N1CCn2c1nc1ccccc12)C(=O)N1CCCCC1 was read as Efflux pump inh inactive, AI-2 QS modul inactive, HDAC3 inhib inactive, PolyA inh inactive and T cruzi inh inactive.
`Cc1ccc(Cl)cc1N1CCN(C(=O)Cn2ncn3cccc3c2=O)CC1` gave Efflux pump inh inactive, AI-2 QS modul inactive, HDAC3 inhib inactive, PolyA inh inactive and T cruzi inh inactive.
`CN1CCN(c2ccc([N+](=O)[O-])cc2NC(=O)c2cccs2)CC1` gave Efflux pump inh inactive, AI-2 QS modul inactive, HDAC3 inhib inactive, PolyA inh inactive and T cruzi inh inactive.
CN(Cc1ccccc1)C(=O)c1[nH]cnc1C(=O)N[C@@H](CCCCNC(=O)OC(C)(C)C)C(=O)OC(C)(C)C was read as AI-2 QS modul inactive, HDAC3 inhib inactive, PolyA inh inactive and T cruzi inh inactive.
`CCN(CC)c1ccc(/C=N/NC(=O)CNC(=O)C2COc3ccccc3O2)c(O)c1` (stereo not drawn) gave Efflux pump inh inactive, AI-2 QS modul inactive, HDAC3 inhib inactive, PolyA inh inactive and T cruzi inh 63.
`CCOC(=O)c1ccc(NC(=O)NCc2ccc(OC)cc2)cc1` gave Efflux pump inh inactive, AI-2 QS modul inactive, HDAC3 inhib inactive, PolyA inh inactive and T cruzi inh inactive.
`NS(=O)(=O)c1ccc(NC(=S)NNC(=O)c2ccc(Br)o2)cc1` gave Efflux pump inh inactive, AI-2 QS modul inactive, HDAC3 inhib inactive, PolyA inh inactive and T cruzi inh inactive.
For Cc1nc2ccccc2nc1N1CCCC1 the results were Efflux pump inh inactive, AI-2 QS modul inactive, HDAC3 inhib inactive, PolyA inh inactive and T cruzi inh inactive.
`O=C(CC(Sc1ccc(Br)cc1)C(=O)O)c1ccc(Br)cc1` (stereo not drawn) gave Efflux pump inh inactive, AI-2 QS modul inconclusive, HDAC3 inhib inactive, PolyA inh inactive and T cruzi inh 54.8.
For CN1CCN(c2ccc(Nc3ccnc4cc(Cl)ccc34)cc2)CC1 the results were Efflux pump inh inactive, AI-2 QS modul inactive, HDAC3 inhib inactive, PolyA inh inactive and T cruzi inh 60.3.
Cc1c(CCC(=O)NC2CC2)c(=O)oc2cc(O)ccc12 was read as Efflux pump inh inactive, AI-2 QS modul inactive, HDAC3 inhib inactive, PolyA inh inactive and T cruzi inh inactive.
For CCNC(=O)CN1C(=O)NC2(CCOc3ccccc32)C1=O (stereo not drawn) the results were Efflux pump inh inactive, AI-2 QS modul inactive, HDAC3 inhib inactive, PolyA inh inactive and T cruzi inh inactive.
`O=[N+]([O-])c1ccc2nc(-c3ccccc3)cc(-c3ccccc3)c2c1` gave Efflux pump inh inactive, AI-2 QS modul inactive, HDAC3 inhib inactive, PolyA inh inactive and T cruzi inh inactive.
Cc1[nH]c2ccccc2c1/C=N/Nc1nc(Nc2ccc(F)cc2)nc(N2CCOCC2)n1 was read as Efflux pump inh inactive, AI-2 QS modul inactive, HDAC3 inhib inconclusive and PolyA inh inactive.
Screening O=[N+]([O-])c1ccc(S(=O)(=O)N2CCN(c3ccc(N4CCOCC4)nn3)CC2)cc1 returned Efflux pump inh inactive, AI-2 QS modul inactive, HDAC3 inhib inactive, PolyA inh inactive and T cruzi inh 60.
